Experiments:
Hepatocyte [1] = experiment: Drug level in human hepatocytes treated with 100 uM MFA by sensitive LC-MS/MS MRM analysis; assay type: ADME, cell-based
In short: (§1)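 Human hepatocytes, either cryopreserved 20-donor pooled or a single-donor suspension, thawed or warmed at 37°C, washed in William's E (pH 7.4, 4 mM L-glutamate). Cells at 2 million viable/ml, >95% trypan-blue viability. Incubated with 100 µM MFA at 37°C under 95% O2/5% CO2 with orbital shaking, n=3 per time point. Quench: acetonitrile/3% formic acid with CBZ internal standard; LC-MS/MS MRM.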

[2] = Increase in drug level in phosphate buffer treated with 1 uM MFA-1-beta-O-G at pH 7.4 at 37 degC in presence of GSH/rat liver GST after 60 mins
In short: (§2)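 Acyl-CoA or acyl glucuronide (1 µM) with 10 mM GSH in 0.1 M potassium phosphate, pH 7.4, 37°C, additionally fortified with rat liver GST (3 units/ml). Up to 60 min; acyl-SG formation measured by LC-MS/MS and compared with incubations lacking GST.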

[3] = Drug level in phosphate buffer treated with 1 uM MFA-1-beta-O-G at pH 7.4 at 37 degC in presence of GSH after 60 mins; assay type: physicochemical; conditions: pH 7.4, 1 h
In short: (§3)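 Acyl-CoA or acyl glucuronide (1 µM) in 0.1 M potassium phosphate, pH 7.4, 37°C, with 10 mM GSH, n=3. Quenched at 0, 15, 30, 45 and 60 min with acetonitrile/3% formic acid containing 1 µM CBZ. The acyl-SG product was measured by LC-MS/MS; mean ± S.D.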

[4] = Increase in drug level in phosphate buffer treated with 1 uM MFA-SCoA at pH 7.4 at 37 degC in presence of GSH/rat liver GST after 60 mins; in short: as §2
Hepatocyte [5] = experiment: Drug level in cryopreserved human hepatocytes treated with 100 uM MFA at 10 mins incubation; assay type: ADME, cell-based; in short: as §1
[6] = Drug level in Sprague-Dawley rat bile treated with 100 mg/kg, ip MFA after 6 hrs by LC-MS/MS analysis; assay type: ADME, organism-based; parameters: dose 100 mg/kg, route intraperitoneal; conditions: in vivo
In short: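 Male Sprague-Dawley rats (300–330 g, n=3) with bile-duct cannulas, housed in metabolic cages; MFA 100 mg/kg i.p. in water, pH 7.0. Artificial bile-salt supplement infused via duodenal cannula at 1 ml/h. Bile collected over 6 h into phosphoric acid on wet ice, centrifuged, and the supernatant quantified by LC-MS/MS against a linear standard curve of analyte/CBZ peak-area ratios.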

Hepatocyte [7] = experiment: Drug level in rat hepatocytes treated with at 100 uM MFA by LC-MS/MS analysis in presence of 1000 uM Lauric acid (reference value: 334 +/- 76); assay type: ADME, cell-based
In short: (§4)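 Rat hepatocytes (2 million cells/ml, 0.5 ml) with 100 µM MFA for 10 min, with or without 1000 µM (−)-borneol (glucuronidation inhibitor; DMSO stock, 0.1% v/v final in controls) or 1000 µM lauric acid (acyl-CoA formation inhibitor; aqueous stock, pH 7). Triplicate incubations; LC-MS/MS MRM; results given as nM and as % of control, mean ± S.D.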

Hepatocyte [8] = experiment: Drug level in rat hepatocytes treated with 100 uM MFA by reverse phase LC-MS/MS analysis; assay type: ADME, cell-based
In short: (§5)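 Rat hepatocytes at 2 million viable cells/ml in William's E (pH 7.4) at 37°C under 95% O2/5% CO2, with 100 µM MFA for up to 60 min. Quench times 0–60 min; n=3 incubations per point across three separate studies. Acyl-SG and glucuronide quenched with acidic acetonitrile plus CBZ; acyl-CoA quenched with acetonitrile plus CBZ, then hexane extraction. Positive-ion LC-MS/MS MRM; quantified from analyte/CBZ standard curves.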

[9] = Drug level in phosphate buffer treated with 1 uM MFA SCoA at pH 7.4 at 37 degC in presence of GSH after 60 mins; assay type: physicochemical; conditions: pH 7.4, 1 h; in short: as §3
Hepatocyte [10] = experiment: Drug level in rat hepatocytes treated with 100 uM MFA after 60 mins; assay type: ADME, cell-based; conditions: 1 h; in short: as §5
Hepatocyte [11] = experiment: Drug level in rat hepatocytes treated with at 100 uM MFA by LC-MS/MS analysis in presence of 1000 uM (-)-borneol (reference value: 334 +/- 76); assay type: ADME, cell-based; in short: as §4
Hepatocyte [12] = experiment: Drug level in rat hepatocytes treated with 500 uM MFA by LC-MS/MS analysis; assay type: ADME, cell-based
In short: (§6)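 Rat hepatocytes (2 million cells/ml, William's E pH 7.4, 37°C, 95% O2/5% CO2) incubated 10 min with MFA at 0.8–500 µM (11 levels). Quenched and processed for LC-MS/MS MRM of the acyl-SG, acyl glucuronide and acyl-CoA derivatives. Three separate experiments, n=3 incubations per concentration; mean ± S.D.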

[13] = (§7) Stability in rat liver GST assessed as degradation at 1 uM after 30 mins relative to control; assay type: ADME, tissue-based; conditions: 0.5 h, 1 µM
In short: (§8)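 Acyl-SG thioesters (1 µM) in 0.1 M phosphate buffer, pH 7.4, 37°C (0.2 ml), with or without rat liver GST at 3 units/ml. Duplicates per time point, quenched at 0–60 min with acidic acetonitrile plus CBZ and analysed directly by LC-MS/MS. Degradation at 30 min expressed relative to the no-GST control.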

[14] = Half life in rat hepatocytes; assay type: ADME, cell-based, Hepatocyte
In short: (§9)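 Authentic acyl-SG thioesters or acyl glucuronide (1 µM) incubated with rat hepatocytes (2 million cells/ml). Quenched at 0–30 min and analysed by LC-MS/MS for % remaining; average of two incubations per time point; half-life derived from the decline.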

GST = experiment: as §7; assay type: ADME, tissue-based; conditions: rat liver GST; in short: as §8
[15] = Drug level in phosphate buffer treated with 1 uM I-SCoA at pH 7.4 at 37 degC in presence of GSH after 60 mins; assay type: physicochemical; conditions: pH 7.4, 1 h; in short: as §3
[16] = Stability in potassium phosphate buffer at 1 uM at pH 7.4 at 37 degC; assay type: physicochemical; conditions: pH 7.4, 1 µM
In short: (§10)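 Acyl-CoA and acyl glucuronide (1 µM, separate incubations) in 0.1 M potassium phosphate, pH 7.4, 37°C, without GSH. Quenched at 0, 5, 8 and 15 h, n=3 per time point; % remaining determined by LC-MS/MS.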

Hepatocyte [17] = experiment: Drug level in rat hepatocytes treated with at 100 uM MFA by LC-MS/MS analysis in presence of 1000 uM Lauric acid (reference value: 9.1 +/- 4.5); assay type: ADME, cell-based; in short: as §4
Hepatocyte [18] = experiment: Drug level in rat hepatocytes treated with at 100 uM MFA by LC-MS/MS analysis in presence of 1000 uM (-)-borneol (reference value: 9.1 +/- 4.5); assay type: ADME, cell-based; in short: as §4
Hepatocyte [19] = experiment: Drug level in rat hepatocytes treated with 15.6 uM MFA by LC-MS/MS analysis; assay type: ADME, cell-based; in short: as §6
Hepatocyte [20] = experiment: Retention time in rat hepatocytes treated with 100 uM MFA by positive ion LC-MS/MS analysis; assay type: ADME, cell-based; in short: as §5
Hepatocyte [21] = experiment: Drug level in rat hepatocytes treated with at 100 uM MFA by LC-MS/MS analysis in presence of 1000 uM (-)-borneol (reference value: 619 +/-158); assay type: ADME, cell-based; in short: as §4
[22] = Half life in rat hepatocytes at 1 uM; assay type: ADME, cell-based, Hepatocyte; in short: as §9
[23] = Half life in potassium phosphate buffer at 1 uM at pH 7.4 at 37 degC; assay type: physicochemical; in short: as §10
Hepatocyte [24] = experiment: Drug level in rat hepatocytes treated with 62.5 uM MFA by LC-MS/MS analysis; assay type: ADME, cell-based; in short: as §6
Hepatocyte [25] = experiment: Drug level in rat hepatocytes treated with at 100 uM MFA by LC-MS/MS analysis in presence of 1000 uM Lauric acid (reference value: 619 +/-158); assay type: ADME, cell-based; in short: as §4
Hepatocyte [26] = experiment: Drug level in single-donor human hepatocytes in suspension treated with 100 uM MFA at 60 mins incubation; conditions: 1 h
[27] = Drug metabolism in rat hepatocytes assessed as acyl migration isomers at 100 uM by positive ion LC-MS/MS analysis; assay type: ADME, cell-based, Hepatocyte
[28] = Drug metabolism in rat hepatocytes assessed as MFA-1-beta-O-G at 100 uM by positive ion LC-MS/MS analysis; assay type: ADME, cell-based, Hepatocyte; in short: as §5
[29] = Drug metabolism in human hepatocytes assessed as MFA-SG at 100 uM by sensitive LC-MS/MS MRM analysis; assay type: ADME, cell-based, Hepatocyte; in short: as §1
[30] = Drug metabolism in human hepatocytes assessed as MFA-SCoA at 100 uM by reverse phase LC-MS/MS analysis; assay type: ADME, cell-based, Hepatocyte
In short: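 MFA 100 µM with human hepatocytes (2 million viable cells/ml, William's E pH 7.4, 37°C, 95% O2/5% CO2). For the acyl-CoA thioester, quench was acetonitrile without formic acid plus CBZ, followed by hexane extraction. The aqueous layer was analysed by positive-ion LC-MS/MS MRM (m/z 991→224 and 484).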

[31] = Drug metabolism in rat hepatocytes assessed as I-SG thioester at 100 uM at 10 mins incubation by LC-MS/MS analysis; assay type: ADME, cell-based, Hepatocyte
In short: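 Rat hepatocytes (2 million cells/ml, William's E pH 7.4, 37°C, 95% O2/5% CO2) incubated with (R)-ibuprofen 100 µM for 10 min, n=3. Quenched with acetonitrile/3% formic acid containing CBZ. The acyl-SG thioester was quantified by LC-MS/MS against a linear acyl-SG/CBZ peak-area-ratio standard curve.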

[32] = Drug metabolism in rat hepatocytes assessed as MFA-SG at 100 uM by sensitive LC-MS/MS MRM analysis; assay type: ADME, cell-based, Hepatocyte; in short: as §5
[33] = Drug metabolism in rat hepatocytes assessed as MFA-SCoA by LC-MS/MS analysis; assay type: ADME, cell-based, Hepatocyte; in short: as §6
[34] = Drug metabolism in rat hepatocytes assessed as MFA-SCoA at 100 uM by reverse phase LC-MS/MS analysis; assay type: ADME, cell-based, Hepatocyte; in short: as §5

Cc1cccc(Nc2ccccc2C(=O)SC[C@H](NC(=O)CC[C@H](N)C(=O)O)C(=O)NCC(=O)O)c1C
Drug metabolism (Hepatocyte [1]): metabolite_detected
fold change (FC) [2]: 6
Drug metabolism [3]: 2.7 nM
fold change (FC) [4]: 1.3
Drug metabolism (Hepatocyte [5]): 1 nM
Drug uptake [6]: 17.4 µg
Drug metabolism (Hepatocyte [7]): 113 nM
Drug metabolism (Hepatocyte [8]): metabolite_detected
Drug metabolism [9]: 208 nM
Drug metabolism (Hepatocyte [10]): 50 nM
Drug metabolism (Hepatocyte [11]): 387 nM
Drug metabolism (Hepatocyte [12]): 230 nM

N[C@@H](CCC(=O)N[C@@H](CSC(=O)Cc1ccccc1Nc1c(Cl)cccc1Cl)C(=O)NCC(=O)O)C(=O)O
Stability [13]: Unstable
half-life [14]: 1 min

CC(C)Cc1ccc(C(C)C(=O)SC[C@H](NC(=O)CC[C@H](N)C(=O)O)C(=O)NCC(=O)O)cc1 (some centres undefined)
metabolised at 0.5 h, 1 µM (GST): 11%
Drug metabolism [15]: 440 nM
Drug metabolism [9]: 440 nM
half-life [14]: 4 min

Cc1cc(CC(=O)SC[C@H](NC(=O)CC[C@H](N)C(=O)O)C(=O)NCC(=O)O)n(C)c1C(=O)c1ccc(Cl)cc1
half-life [14]: 0.8 min

Cc1cccc(Nc2ccccc2C(=O)SCCNC(=O)CCNC(=O)C(O)C(C)(C)COP(=O)(O)OP(=O)(O)OC[C@H]2O[C@@H](n3cnc4c(N)ncnc43)[C@H](O)[C@@H]2OP(=O)(O)O)c1C (some centres undefined)
Stability [16]: Stable
Drug metabolism (Hepatocyte [17]): 3.8 nM
Drug metabolism (Hepatocyte [8]): metabolite_detected
Drug metabolism (Hepatocyte [18]): 8.8 nM
Drug metabolism (Hepatocyte [19]): 6 nM

Cc1cccc(Nc2ccccc2C(=O)O[C@@H]2O[C@H](C(=O)O)[C@@H](O)[C@H](O)[C@H]2O)c1C
Retention_time (Hepatocyte [20]): 11 min
Drug metabolism (Hepatocyte [21]): 55.1 nM
half-life at 1 µM [22]: > 60 min
half-life at 1 µM [23]: 990 min
Drug metabolism (Hepatocyte [24]): 700 nM
Drug metabolism (Hepatocyte [25]): 198 nM
Drug metabolism (Hepatocyte [5]): 3500 nM
Drug uptake [6]: 2000 µg
Drug metabolism (Hepatocyte [10]): 1560 nM
Drug metabolism (Hepatocyte [26]): 18.6 µM
Drug metabolism (Hepatocyte [12]): 460 nM

Cc1cccc(Nc2ccccc2C(=O)O)c1C [MEFENAMIC ACID]
Drug metabolism [27]: metabolite_not_detected
Drug metabolism [28]: metabolite_detected
Drug metabolism [29]: metabolite_detected
Drug metabolism [30]: metabolite_not_detected
Drug uptake [6]: 4 µg
Drug metabolism [31]: 3 nM
Drug metabolism [32]: metabolite_detected
Drug metabolism [33]: Dose-dependent effect
Drug metabolism [34]: metabolite_detected

Reference: ChEMBL document CHEMBL3526011, “Metabolic activation of mefenamic acid leading to mefenamyl-S-acyl-glutathione adduct formation in vitro and in vivo in rat” (Drug Metab Dispos, 2012)
